The values below come from article PMC4007056 (Molecular cancer therapeutics, 2014).

The subject of experiment [1] is i.c. HIFko tumor derived cell suspension. As to the kind of experiment: ex vivo binding of individual phage to tumor-derived cell suspension. It is filed as cell-based, mouse. Conditions: cell suspension from tumor containing brain relative to normal brain.
The test system of experiment [2] is intracranial HIFko tumors. Briefly: in vivo homing of intravenously injected phage. Also on record: species or system mouse. The conditions noted are these: intravenous injection; compared to control phage; mean of three experiments. The gist of the method: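 T7Select415-1 phage displaying the peptide were injected into the tail vein of mice bearing intracranial HIFko tumors and circulated 15 min. Tissues were excised and phage recovered and amplified in E. coli BLT5615. Non-recombinant control phage was injected into a separate mouse, and homing was expressed relative to it. Mean of three experiments, ±SEM.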

The test system of experiment [3] is intracranial U87MG human glioma. As to the kind of experiment: in vivo homing of fluorescein-conjugated peptide, i.c. U87MG glioma. Further details: species or system mouse. Conditions: fluorescein-conjugated peptide i.v., 60 min. Put shortly:
(§1)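 Athymic female Balb/c nu-nu mice (4–6 wk) with intracranial tumors, used 10–21 days after inoculation. Fluorescein-labelled peptide (100 µM, 100 µl/animal) was injected into the tail vein and circulated 60 min. Mice were perfused through the […] and tumors excised. Frozen sections (5–10 µm) were stained with rabbit anti-FITC, anti-PECAM-1 for vessels and DAPI, then examined by fluorescence microscopy.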

Experiment [4] concerns rat BT4C glioma xenografts. Briefly: in vivo homing of fluorescein-conjugated peptide, BT4C glioma. Further details: species or system mouse. Conditions: fluorescein-conjugated peptide i.v., 60 min. Put shortly:
as §1

The subject of experiment [5] is orthotopic MDA-MB-231 human breast cancer xenografts. Briefly: in vivo homing of fluorescein-conjugated peptide, MDA-MB-231 xenografts. Further details: species or system mouse. Conditions: fluorescein-conjugated peptide i.v., 60 min. The gist of the method: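 Athymic female Balb/c nu-nu mice (4–6 wk) bearing xenografts received fluorescein-labelled peptide intravenously, circulated one hour. Frozen sections (5–10 µm) were stained with rabbit anti-FITC and anti-PECAM-1 antibodies, Alexa-conjugated secondaries and DAPI, then examined under a fluorescence microscope.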

Experiment [6] has as its system subcutaneous tumors established from the HIFko cells. As to the kind of experiment: in vivo homing of fluorescein-conjugated peptide, subcutaneous HIFko tumors. Further details: species or system mouse. The conditions noted are these: fluorescein-conjugated peptide i.v., 60 min. Put shortly:
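Athymic female Balb/c nu-nu mice (4–6 wk) were grafted subcutaneously on the abdominal side with 5×10^6 HIFko cells. Fluorescein-labelled peptide was given intravenously and circulated one hour. Frozen tissue sections (5–10 µm) were stained with rabbit anti-FITC antibody, Alexa-conjugated secondary antibody and DAPI, then viewed by fluorescence microscopy.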

Experiment [7] deals with tumors derived from VEGF-expressing HIFko cells. As to the kind of experiment: in vivo homing of fluorescein-conjugated peptide, VEGF-expressing HIFko tumors. Also on record: species or system mouse. Conditions: fluorescein-conjugated peptide i.v., 60 min; i.c. tumors. Put shortly: as §1
In experiment [8] the test system is i.c. tumors derived from MDGI expressing U87MG cells. It is filed as in vivo, mouse. The conditions noted are these: MDGI expressing versus control U87MG tumors; fluorescein-conjugated peptide i.v.
The test system of experiment [9] is intracranial HIFko tumors. Briefly: treatment of intracranial HIFko tumor-bearing mice with targeted Cbl. It is filed as in vivo, mouse. Put shortly:
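Athymic female Balb/c nu-nu mice (4–6 wks) bearing intracranial HIFko tumours were randomised to groups of 4 from day 5 post-implantation. They received i.v. PBS, peptide–drug conjugate (5 mg/kg), or free drug at the same molar amount, every second day. Body weight was monitored, and mice were sacrificed once weight loss exceeded 10%.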

As to CGLSGLGVA [phage 36], the “brain tumor to normal brain ratio of ex vivo phage binding” value in [1] is “over 80”. The “accumulation in other organs (liver, kidney, lung, normal brain)” value in [2] was “negligible accumulation”.

For the substance CSESGLGVA [phage 34], the “brain tumor to normal brain ratio of ex vivo phage binding” value in experiment [1] is recorded as “about 13”.

Take H-ACGLSGLGVA-NH2 [CooP]: the “homing to intracranial U87MG human glioma” value in experiment [3] was “homed”. The “homing to rat BT4C glioma xenografts” value in [4] is reported as “homed”. The “homing to MDA-MB-231 human breast cancer xenografts” value in experiment [5] is reported as “No CooP peptide was detected”. For the same substance, the “homing to subcutaneous HIFko tumors” value in experiment [6] is “did not home”. The “homing to tumors derived from VEGF-expressing HIFko cells” value in [7] is listed as “did not home”. For the same substance, in experiment [8], the “effect of MDGI-expression on peptide homing to i.c. U87MG tumors” value is given as “substantially increased”.

As to “NH2-CGLSGLGVAGGMVRRFLVTLRIRRACGPPRVRVK(^εCbl)-CONH2 [CooP-CPP-Cbl]”, the “signs of tumor burden” value in [9] (5 mg/kg i.v. every second day from d5) is “did not show any signs of tumor burden”. Besides, the body weight course result in [9] (5 mg/kg i.v. every second day from d5, 4 mice/group) is “gained weight”. For the same substance, in experiment [9] (5 mg/kg i.v. every second day from d5, versus saline and free Cbl), the “life span of the animals” value was “prolonged the life span”. Also, the “size of the primary tumor versus control groups” value in experiment [9] (5 mg/kg i.v. every second day, four sections/animal) is given as “no difference”.
